Laboratory results as given in publication PMC6039208 (Clinical and Translational Science, 2018).
Each block holds one compound with its values, some of them ahead of it.

How the values were obtained:
[1] = Population PK model of sorafenib and its N‐oxide metabolite in patients with AML; assay type: in vivo, human
FLT3‐ITD [2] = conditions: cited from earlier work
[3] = cited from earlier work
[4] = cited from earlier work; remark: listed apart in the source
ERK = experiment: Exposure‐response; assay type: cell-based, human; conditions: for Imax,ERK, maximum inhibitory effect on ERK activity: as fraction
How it was run: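 Ex vivo ERK activity in FLT3‑ITD TF‑1 cells was read by Western blot as percent of each patient's baseline (100%). An inhibitory Emax model versus metabolite‑adjusted concentration was fitted sequentially to the PK model by FOCE‑I, with Imax estimated.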

FLT3‐ITD [5] = target: T1, FLT3‐ITD (Homo sapiens, UniProt P36888); experiment: Exposure‐response; assay type: cell-based; conditions: doses given in this study (400 or 600 mg b.i.d.)
T1 sequence (P36888 27-993): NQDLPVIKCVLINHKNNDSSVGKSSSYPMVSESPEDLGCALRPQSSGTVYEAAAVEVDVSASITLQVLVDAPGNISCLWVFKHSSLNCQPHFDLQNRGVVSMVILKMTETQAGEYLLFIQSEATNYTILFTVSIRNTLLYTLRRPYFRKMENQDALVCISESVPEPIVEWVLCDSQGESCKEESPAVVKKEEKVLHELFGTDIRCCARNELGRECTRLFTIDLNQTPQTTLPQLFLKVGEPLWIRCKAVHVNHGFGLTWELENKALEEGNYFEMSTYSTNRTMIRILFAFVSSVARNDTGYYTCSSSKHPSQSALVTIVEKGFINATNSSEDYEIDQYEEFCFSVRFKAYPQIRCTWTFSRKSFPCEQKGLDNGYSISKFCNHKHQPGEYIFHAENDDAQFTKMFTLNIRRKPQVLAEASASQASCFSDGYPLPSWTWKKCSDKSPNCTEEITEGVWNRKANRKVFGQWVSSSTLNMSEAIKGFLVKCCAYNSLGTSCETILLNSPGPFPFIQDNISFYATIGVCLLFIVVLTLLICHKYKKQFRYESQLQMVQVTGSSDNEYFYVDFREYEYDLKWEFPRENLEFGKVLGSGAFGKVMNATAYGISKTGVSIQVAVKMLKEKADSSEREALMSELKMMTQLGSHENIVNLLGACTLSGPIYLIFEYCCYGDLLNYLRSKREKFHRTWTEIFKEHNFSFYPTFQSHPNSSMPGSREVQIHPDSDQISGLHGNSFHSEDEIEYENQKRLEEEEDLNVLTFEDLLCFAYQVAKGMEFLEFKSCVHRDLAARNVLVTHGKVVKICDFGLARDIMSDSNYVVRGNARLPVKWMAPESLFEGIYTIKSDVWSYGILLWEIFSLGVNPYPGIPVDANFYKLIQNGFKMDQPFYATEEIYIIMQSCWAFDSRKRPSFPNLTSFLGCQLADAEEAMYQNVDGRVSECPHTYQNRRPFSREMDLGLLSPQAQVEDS

CYP3A4 = CYP3A4 (Homo sapiens, UniProt P08684); assay type: in vivo; conditions: patients with AML
Chain of CYP3A4 (P08684 whole entry): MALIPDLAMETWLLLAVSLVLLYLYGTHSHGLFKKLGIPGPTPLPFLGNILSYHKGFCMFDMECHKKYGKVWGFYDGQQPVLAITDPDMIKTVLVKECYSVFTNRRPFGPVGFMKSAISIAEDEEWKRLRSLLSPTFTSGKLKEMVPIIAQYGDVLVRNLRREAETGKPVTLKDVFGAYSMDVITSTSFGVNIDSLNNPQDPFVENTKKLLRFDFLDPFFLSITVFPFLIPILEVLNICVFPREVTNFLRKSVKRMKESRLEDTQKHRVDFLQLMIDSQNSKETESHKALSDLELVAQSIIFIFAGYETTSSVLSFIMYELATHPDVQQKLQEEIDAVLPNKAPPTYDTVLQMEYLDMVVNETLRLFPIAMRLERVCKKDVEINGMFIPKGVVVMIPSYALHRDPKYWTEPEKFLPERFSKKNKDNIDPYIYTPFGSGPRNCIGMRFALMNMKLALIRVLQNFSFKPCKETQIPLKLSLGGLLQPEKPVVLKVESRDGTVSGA

[6] = FOCE‐I estimate, typical value at 80 kg

- CLm, clearance of the N‐oxide metabolite [1, 6]: 116 L/h
- V7, apparent volume of distribution (compartment A7) of the N‐oxide metabolite [1, 6]: 89.80 L
- CLm, clearance of the N‐oxide metabolite ([1]; median of 1,000 bootstraps): 123 L/h
- V7, apparent volume of distribution (compartment A7) of the N‐oxide metabolite ([1]; median of 1,000 bootstraps): 94.50 L
Compound: CNC(=O)c1cc(Oc2ccc(NC(=O)Nc3ccc(Cl)c(C(F)(F)F)c3)cc2)cc[n+]1[O-] [sorafenib N‐oxide]
- fold more potent than the parent drug, FLT3‐ITD potency (FLT3‐ITD [2]; in vitro study, N‐oxide vs sorafenib): 14.59 fold

- K64, release rate constant from gallbladder back to the gastrointestinal track ([1]; FOCE‐I estimate): 0.173 h⁻¹
- TENT, time controller of enterohepatic recirculation (time after dose) ([1]; FOCE‐I estimate): 5.48 h
- fENT, fraction of sorafenib that goes through enterohepatic circulation ([1]; FOCE‐I estimate): 50.20%
- Ka, absorption rate constant ([1]; FOCE‐I estimate, patients with AML, oral): 3.75 h⁻¹
- clearance ([1]; human, plasma, oral, CL, total clearance, median of 1,000 bootstraps): 237 mL/min
- fraction unbound ([1]; human, plasma, oral, fu, %fraction of unbound sorafenib, FOCE‐I estimate): 0.0181
- K64, release rate constant from gallbladder back to the gastrointestinal track ([1]; median of 1,000 bootstraps): 0.17 h⁻¹
- Ka, absorption rate constant ([1]; median of 1,000 bootstraps): 3.78 h⁻¹
- TENT, time controller of enterohepatic recirculation (time after dose) ([1]; median of 1,000 bootstraps): 5.47 h
- fENT, fraction of sorafenib that goes through enterohepatic circulation ([1]; median of 1,000 bootstraps): 50.20%
- concentration dependence of plasma protein binding ([1]; within the observed concentration range): concentration independent
- extent of FLT3‐ITD activity inhibition (FLT3‐ITD [5]): fully inhibited
Compound: CNC(=O)c1cc(Oc2ccc(NC(=O)Nc3ccc(Cl)c(C(F)(F)F)c3)cc2)ccn1 [sorafenib]
- dose‐limiting toxicity rate ([3]; 400 mg b.i.d. regimen, 2/9 patients, original clinical trial ref 9): ~20%
- proportion of patients with AML able to adhere to dosing ([3]; continuous 400 mg b.i.d.): 18%
- dose above which saturable absorption occurs [4]: over 400 mg
- time to steady‐state [4]: ≤ 7 days
- Imax,ERK, maximum inhibitory effect on ERK activity (ERK; FOCE‐I estimate): 0.84
- extent of ERK activity inhibition (ERK; doses given in this study (400 or 600 mg b.i.d.)): could not be completely inhibited
- Imax,ERK, maximum inhibitory effect on ERK activity (ERK; median of 1,000 bootstraps): 0.82
- in vitro FLT3‐ITD inhibitory activity compared with midostaurin (FLT3‐ITD [2]): fourfold higher

- change in sorafenib exposure in the presence of the inhibitor (CYP3A4): no change
Compound: C[C@@H](c1ncncc1F)[C@](O)(Cn1cncn1)c1ccc(F)cc1F [voriconazole]
